Active and inactive are the calls of the source. The rule behind the calls is not given here.
Assays:
[1] = Antioxidant activity assessed as DPPH radical scavenging activity at 1000 ug/ml after 30 mins by spectrophotometric method relative to control; format: functional
Outline: (§1)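 The compound was serially diluted from 1000 to 1.95 µg·ml⁻¹ and mixed 1:1 with DPPH in methanol. After 30 min at room temperature, absorbance was read at 517 nm. Scavenging (%) = [(Abc − Abs)/Abc] × 100, where Abc is DPPH without compound.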

[2] = Toxicity in Sprague-Dawley rat model of OVX-induced bone loss assessed as total uterine area at 5 mg/kg, po via gavage for 12 weeks (reference value: 0.11 +/- 0.003 mm2); format: organism-based; conditions: in vivo, 2016 h
[3] = Induction of osteoblast differentiation in Sprague-Dawley rat calvarial osteoblasts assessed as alkaline phosphatase activity at 100 pM after 48 hrs using PNPP as substrate by spectrophotometric method relative to control; format: functional
Outline: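 Calvarial osteoblasts at 2 × 10³ cells/well. Treated 48 h with varied concentrations in differentiation medium (5% charcoal-treated FBS, 10 mM β-glycerophosphate, 50 µg·mL⁻¹ ascorbic acid). Total ALP read with PNPP substrate at 405 nm. Cell-free wells check for compound interference with substrate or absorbance.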

Rattus norvegicus [4] = experiment: Antiosteoporotic activity in Sprague-Dawley rat model of OVX-induced bone loss assessed as bone formation rate at 5 mg/kg, po via gavage for 12 weeks by microcomputed tomographic analysis (reference value: 0.171 +/- 0.005 um3/um2/day); format: functional
Outline: (§2)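 Female Sprague-Dawley rats, 10-12 weeks old, ten per group, were ovariectomized and left 12 weeks for osteopenia. They were then dosed once daily by oral gavage for 12 weeks in 1% gum acacia vehicle. The estradiol arm received 100 µg·kg⁻¹ subcutaneously five days a week. Tetracycline and calcein were given intraperitoneally at 20 mg·kg⁻¹ each. Femur cross-sections (50 µm) were imaged by fluorescence microscopy for MAR and BFR.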

[5] = Toxicity in Sprague-Dawley rat model of OVX-induced bone loss assessed as luminal epithelial height at 1 mg/kg, po via gavage for 12 weeks (reference value: 27.29 +/- 0.96 umeter); format: organism-based; conditions: in vivo, 2016 h
[6] = Toxicity in Sprague-Dawley rat model of OVX-induced bone loss assessed as total uterine area at 1 mg/kg, po via gavage for 12 weeks (reference value: 0.11 +/- 0.003 mm2); format: organism-based; conditions: in vivo, 2016 h
[7] = Increase in Runx2 mRNA expression in Sprague-Dawley rat calvarial osteoblasts at 100 pM by RT-PCR method relative to control; format: functional, Calvarial osteoblast
Rattus norvegicus [8] = experiment: Antiosteoporotic activity in Sprague-Dawley rat model of OVX-induced bone loss assessed as protection against microarchitectural deterioration by measuring trabecular number at 5 mg/kg, po via gavage for 12 weeks by microcomputed tomographic analysis (reference value: 0.56 +/- 0.06 /millimeter); format: functional
Outline: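 Adult female Sprague-Dawley rats were ovariectomized and left 12 weeks to become osteopenic. They then received 12 weeks of once-daily oral gavage (1% gum acacia vehicle) or subcutaneous estradiol, five days a week. Femurs were collected at sacrifice and scanned by micro-CT for BMD and trabecular microarchitecture. Ten rats per group; mean ± SEM.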

Calvarial osteoblast = experiment: Osteogenic activity in Sprague-Dawley rat calvarial osteoblasts assessed as mineralized nodule formation at 100 pM after 21 days by alizarin red-S staining based light microscopic method; format: functional, cell-based
Outline: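 Osteoblasts at 10,000–15,000 cells/cm² in duplicate plates, 21 days in differentiation medium, medium changed every 48 h. Cells fixed in 4% PFA, stained with alizarin red-S (40 mM, pH 4.5, 30 min) and photographed. Stain extracted with 10% acetic acid, pH brought to 4.5 with ammonium hydroxide, read at 405 nm, normalized to cell number.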

Rattus norvegicus [9] = experiment: Upregulation of OCN mRNA expression in femur bone of Sprague-Dawley rat model of OVX-induced bone loss at 1 to 5 mg/kg, po via gavage for 12 weeks by qPCR analysis; format: functional, organism-based
Outline: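 Ovariectomized female SD rats, osteopenic after 12 weeks, dosed orally once daily for 12 weeks (1.0 or 5.0 mg·kg⁻¹·day⁻¹, 1% gum acacia vehicle); sham and OVX vehicle groups included. Femurs collected at sacrifice for qRT-PCR, analysed by the ΔΔCT method.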

Rattus norvegicus [10] = experiment: Antiosteoporotic activity in Sprague-Dawley rat model of OVX-induced bone loss assessed as increase in femoral bone strength by measuring energy at 5 mg/kg, po via gavage for 12 weeks by 3 point bending test (reference value: 46.27 +/- 4.36 mJ); format: functional
Rattus norvegicus [11] = experiment: Antiosteoporotic activity in Sprague-Dawley rat model of OVX-induced bone loss assessed as increase in femoral bone strength by measuring energy at 1 mg/kg, po via gavage for 12 weeks by 3 point bending test (reference value: 46.27 +/- 4.36 mJ); format: functional
Rattus norvegicus [12] = experiment: Antiosteoporotic activity in Sprague-Dawley rat model of OVX-induced bone loss assessed as mineral apposition rate at 1 mg/kg, po via gavage for 12 weeks by microcomputed tomographic analysis (reference value: 0.169 +/- 0.004 umeter/day); format: functional; outline: as §2
Rattus norvegicus [13] = experiment: Antiosteoporotic activity in Sprague-Dawley rat model of OVX-induced bone loss assessed as increase in serum PINP level at 1 to 5 mg/kg, po via gavage for 12 weeks by ELISA; format: functional, organism-based
Outline: (§3)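 Ovariectomy model as above: 12 weeks of osteopenia, then 12 weeks of daily gavage or subcutaneous estradiol. Serum was separated at autopsy, and CTX and PINP were measured by ELISA kits.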

[14] = target: I-kappa-B kinase (Rattus norvegicus) (UniProt Q9QY78+G3V926+Q6TMG5); experiment: Inhibition of IKK in Sprague-Dawley rat calvarial osteoblasts assessed as reduction in TNFalpha-induced NFkB nuclear translocation at 100 pM after 24 hrs by immunofluorescence assay; format: cell-based; conditions: Calvarial osteoblast
Outline: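 Primary rat osteoblasts on chamber slides given TNFα (10 ng·ml⁻¹) for 24 h, with or without treatment. Then 4% PFA fixation, 0.1% Triton X-100, anti-NF-κB overnight, and Cy3 anti-rabbit secondary. Fluorescence imaged at excitation 552 nm, emission 570 nm.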

[15] = Hepatotoxicity in Sprague-Dawley rat model of OVX-induced bone loss assessed as morphological changes in liver at 1 to 5 mg/kg, po via gavage for 12 weeks by hematoxylin and eosin staining based assay; format: toxicity, organism-based; conditions: in vivo, 2016 h
Outline: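 Liver samples from ovariectomized rats after 12 weeks of treatment were dehydrated in isopropanol, cleared in xylene and paraffin-embedded. Transverse 5 µm sections were stained with hematoxylin and eosin and imaged.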

[16] = Antioxidant activity assessed as SNP-induced nitric oxide free radical scavenging activity at lower concentration after 150 mins by Griess reagent based method relative to control; format: functional
Outline: (§4)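 Serial dilutions (1000 to 1.95 µg·ml⁻¹) were mixed with sodium nitroprusside (10 mM) and incubated 150 min. An equal volume of Griess reagent was added, and absorbance was read at 546 nm. Percentage scavenging was calculated relative to the control without compound.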

[17] = Antioxidant activity assessed as DPPH radical scavenging activity after 30 mins by spectrophotometric method; format: functional; outline: as §1
[18] = Antioxidant activity assessed as SNP-induced nitric oxide free radical scavenging activity at 250 ug/ml after 150 mins by Griess reagent based method relative to control; format: functional; outline: as §4
Rattus norvegicus [19] = experiment: Antiosteoporotic activity in Sprague-Dawley rat model of OVX-induced bone loss assessed as decrease in serum CTX level at 1 to 5 mg/kg, po via gavage for 12 weeks by ELISA; format: functional, organism-based; outline: as §3

## CCOC(=O)c1cc2c([nH]c3ccccc32)c(C(c2nnnn2C(C)(C)C)N2CCN(C)CC2)n1 (stereo not given)
[1]
  Activity: 47.8%
[2]
  Activity: 0.13 mm2
[3]
  Emax at 0.0001 µM: 89%
Rattus norvegicus [4]
  Activity: 0.98 um3/um2/day
[5]
  Activity: 3.7 um
[6]
  Activity: 0.14 mm2
[7]
  fold change (FC): 1.8 - 4.6
Rattus norvegicus [8]
  Activity: 1.38 /millimeter
Calvarial osteoblast
  Activity: Active
Rattus norvegicus [9]
  Activity: Active
Rattus norvegicus [10]
  Activity: 60.87 mJ
Rattus norvegicus [11]
  Activity: 70.55 mJ
Rattus norvegicus [12]
  Activity: 1.062 micrometer/day
Rattus norvegicus [13]
  Activity: Active
[14]
  inhibition: Active
[15]
  Activity: Non-Toxic
[16]
  Activity: 4.07%
[17]
  Activity: Dose-dependent effect
[18]
  Activity: 30.7%
Rattus norvegicus [19]
  Activity: Active

— ChEMBL document CHEMBL4325822, “Discovery of a tetrazolyl β-carboline with in vitro and in vivo osteoprotective activity under estrogen-deficient conditions” (Medchemcomm, 2018)
